Screening results deposited in PubChem by The Scripps Research Institute Molecular Screening Center.
CHO parental Ca – signal in parental CHO cells, OX1R antagonist counter-screen; parental CHO-K1, ATP-induced calcium, Fluo-8 fluorescence; inhibition, % at 5.6 µM; actives 0.63% (n = 330,000);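 active = inhibition above that plate's mean sample inhibition plus 3 SD, cut at about 26% in these data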;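 also: 0% = ATP-challenged DMSO wells and 100% = DMSO wells without ATP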
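Material: Parental CHO cells | Reagent: ATP | Compound dosing: Single nominal dose of 5.6 µM per compound | Detection: Intracellular calcium via Fluo-8 no-wash fluorescent dye | Read-out: % inhibition of ATP-induced calcium mobilization | Benchmarks: Low control ATP plus DMSO, high control DMSO only | Replicates: Singlicate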
TAAR1 antagonist – human TAAR1 antagonism | Q96RJ0 | CHO RD-HGA16 TAAR1, Fluo-8 calcium fluorescence, antagonist | inhibition, % at 3 µM | actives 1.5% (n = 360,000) | AID 624466;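 active = inhibition above a per-plate cutoff, the mean inhibition of test compounds on that plate plus 3 SD, cut at about 49% in these data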;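 also: 0% = DMSO plus EC80 beta-PEA response and 100% = DMSO alone without agonist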
Target sequence (Q96RJ0 whole entry, looked up): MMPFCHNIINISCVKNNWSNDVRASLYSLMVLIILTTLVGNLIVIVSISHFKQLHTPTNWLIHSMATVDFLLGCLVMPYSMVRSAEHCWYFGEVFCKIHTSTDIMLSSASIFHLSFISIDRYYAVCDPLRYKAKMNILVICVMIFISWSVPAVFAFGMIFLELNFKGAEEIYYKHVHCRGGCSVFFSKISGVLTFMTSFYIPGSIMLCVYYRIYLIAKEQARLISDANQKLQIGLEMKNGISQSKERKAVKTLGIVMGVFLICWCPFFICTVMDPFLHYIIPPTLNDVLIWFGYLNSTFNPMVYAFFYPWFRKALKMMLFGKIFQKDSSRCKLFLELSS
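Assay system: RD-HGA16 CHO cells with stable hTAAR1 and Gα16 / Reagent: EC80 β-phenethylamine stimulus / Doses: 3 µM, single point / Timing: dye loading 75 min at 37 °C, then 30 min room temperature / Measured by: Fluo-8 intracellular calcium dye fluorescence, real-time kinetic reads / Controls: vehicle wells and EC80 agonist wells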
OX1R antag-1 – antagonists of human orexin 1 receptor; inhibition, % at 5 µM; actives 0.43% (n = 330,000); O43613; CHO/OX1R cells, Fluo-8 calcium fluorescence, orexin A;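 active = inhibition above its plate's threshold, mean inhibition of all tested compounds on the plate plus 3 SD, cut at about 37% in these data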;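 also: 0% = orexin A challenge wells and 100% = SB-334867-A antagonist wells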
OX1R antag-2 – blocks the human orexin 1 receptor | O43613 | OX1R-expressing cells, FRET antagonist read-out | inhibition, % at 6.6 µM | actives 1.8% (n = 330,000) | AID 485270; in the data active = inhibition mostly above about 38%, no sharp cut-off; inactive = mostly below about 40%;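 also: 0% = agonist challenge alone and 100% = reference antagonist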
TAAR1 agonist – agonists of human TAAR1 | Q96RJ0 | CHO RD-HGA16 TAAR1, Fluo-8 calcium fluorescence; vehicle wells 0%, saturating PEA agonist 100% | activation, % at 3 µM | actives 0.99% (n = 360,000);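 active = activation above the mean activation of all test compounds in the run plus 3 SD, cut at about 38% in these data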
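Test system: RD-HGA16 (CHO) cells co-expressing Gα16 and hTAAR1 | Doses: Single dose, 3 µM | Schedule: 17-24 h seeding, 75 min 37 °C dye, 30 min RT | Evaluation: % activation from peak over basal fluorescence ratio, DMSO-to-PEA scaled | Technique: Kinetic Fluo-8 calcium fluorescence | Benchmarks: Low control DMSO, high control PEA (EC100)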
GPR7 antag – blocks human GPR7 receptor signaling; GPR7-expressing cells, fluorescence antagonist assay; inhibition, % at 4.4 µM; AID 1861; actives 1.1% (n = 290,000); in the data active = inhibition above about 16%, passing the limit was not always enough;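 also: cells stimulated with the agonist NPW; 0% = agonist with vehicle and 100% = vehicle without agonist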
Target sequence (P48145 whole entry, looked up): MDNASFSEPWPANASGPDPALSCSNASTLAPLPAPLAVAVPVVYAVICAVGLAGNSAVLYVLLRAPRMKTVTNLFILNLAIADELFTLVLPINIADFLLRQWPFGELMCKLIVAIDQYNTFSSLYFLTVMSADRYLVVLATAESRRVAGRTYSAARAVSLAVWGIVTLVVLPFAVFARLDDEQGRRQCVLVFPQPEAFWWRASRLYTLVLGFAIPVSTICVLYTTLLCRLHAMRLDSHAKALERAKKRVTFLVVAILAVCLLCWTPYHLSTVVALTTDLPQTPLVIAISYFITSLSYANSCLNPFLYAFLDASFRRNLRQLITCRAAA
OX1R HTRF confirm – confirmation of human orexin 1 receptor antagonists, HTRF format. AID 492964. shares compounds with OX1R antag-2. inhibition, % at 6.6 µM. actives 49% (n = 1,800). OX1R-expressing cells, HTRF antagonist assay; in the data active = inhibition above about 55%;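 also: CHO cells expressing OX1R stimulated with orexin A at about EC80; 0% = agonist challenge alone and 100% = reference antagonist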
CHO-K1 HTRF cnt – counter-screen for OX1R antagonists: effect in parental CHO-K1 cells; HTRF counterscreen; shares compounds with OX1R antag-2; inhibition, % at 6.6 µM; AID 493232; actives 48% (n = 1,800); in the data active = inhibition above about 17%;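 also: 0% = agonist challenge with vehicle and 100% = vehicle alone without agonist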
nonsel antag count – nonselective antagonism, TAAR1 counter-screen. inhibition, % at 3 µM. AID 651780. counterscreen cell line, calcium fluorescence, antagonist mode. actives 77% (n = 2,400). shares compounds with TAAR1 antagonist; in the data active = inhibition above about 22%;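 also: CHO-Ga16 host cells stimulated with ATP at an EC80 level; 0% = agonist EC80 plus vehicle and 100% = vehicle without agonist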
TAAR1 antag conf – human TAAR1 antagonism, confirmed; shares compounds with TAAR1 antagonist; TAAR1-expressing cells, fluorescence antagonist read-out; inhibition, % at 3 µM; actives 40% (n = 2,400); AID 651785; in the data active = inhibition above about 49%;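 also: CHO-Ga16 host cells challenged with agonist PEA near its EC80; 0% = agonist at EC80 plus vehicle and 100% = vehicle with no agonist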
Ga16 ag counter-1 – nonselective Ga16 agonist in TAAR1 antagonist counter-screen | Ga16-expressing cells, calcium fluorescence, agonist counterscreen | AID 651953 | actives 18% (n = 2,400) | shares compounds with TAAR1 antagonist | activation, % at 3 µM; in the data active = activation above about 12%;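 also: 0% = vehicle wells and 100% = saturating stimulus response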
TAAR1 ag counter – activates human TAAR1 in antagonist counter-screen; shares compounds with TAAR1 antagonist; hTAAR1 cell line, fluorescence activation, agonist mode; activation, % at 3 µM; actives 2% (n = 2,400); AID 651955; in the data active = activation above about 37%;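 also: CHO cells stably expressing TAAR1 with calcium dye readout; 0% = DMSO vehicle and 100% = full agonist response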
TAAR1 ag conf – human TAAR1 agonism, confirmed; shares compounds with TAAR1 agonist; CHO RD-HGA16 TAAR1, Fluo-8 calcium fluorescence; scaled: DMSO 0%, maximal phenethylamine 100%; activation, % at 3 µM; actives 82% (n = 2,400); AID 651783;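 active = activation above a cutoff set at the run's mean compound activation plus 3 SD, cut at about 39% in these data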
Ga16 ag counter-2 – nonselective agonist in parental cells, TAAR1 agonist counter-screen; shares compounds with TAAR1 agonist; CHO-Ga16 parental, Fluo-8 calcium fluorescence; normalized to maximal ATP response, DMSO zero; activation, % at 3 µM; actives 50% (n = 2,400); AID 651787;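 active = activation above the run cutoff, the mean activation over all tested wells plus 3 SD, cut at about 12% in these data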;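 also: 0% = DMSO wells and 100% = maximal ATP response on the peak over basal ratio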
TAAR1 desensitize – TAAR1 response desensitization, agonist counter-screen. inhibition, % at 3 µM. actives 46% (n = 2,400). CHO RD-HGA16 hTAAR1, Fluo-8 calcium, beta-PEA response inhibition. AID 651951. shares compounds with TAAR1 agonist;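 active = inhibition above the run cutoff, the mean inhibition of all test compounds plus 3 SD, cut at about 49% in these data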;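 also: beta-PEA stimulus applied at its EC80; loss of beta-PEA calcium signal after compound pretreatment read as receptor desensitization; 0% = DMSO with beta-PEA at EC80 and 100% = DMSO alone without agonist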
Ga16 nonsel ant – nonselective Ga16 antagonism, counter-screen; actives 39% (n = 2,400); shares compounds with TAAR1 agonist; CHO-Ga16 ATP-induced calcium, Fluo-8 fluorescence; inhibition, % at 3 µM;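 active = inhibition above the plate's mean compound inhibition plus 3 SD, computed per plate, cut at about 22% in these data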;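 also: 0% = EC80 ATP with DMSO and 100% = DMSO wells without ATP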
Active calls of the source: *; . = no result given. Sampled rows, rich in hits. Any-hit rate of the full collection: about 4.6%.

SMILES | CHO parental Ca | TAAR1 antagonist | OX1R antag-1 | OX1R antag-2 | TAAR1 agonist | GPR7 antag | nonsel antag count | TAAR1 antag conf | Ga16 ag counter-1 | TAAR1 ag counter | others
NNC(=O)Cn1nc2n(c1=O)-c1ccccc1SC2 | -14 | -26 | -24 | 8 | 1 | -4 | . | . | . | .
COc1cccc(CNC(=O)N2CCN(c3ccccc3Cl)CC2)c1 | -6 | 49* | -22 | 11 | 10 | -16 | 22* | 36 | 7 | 9
CCOc1ccc(OCCSc2nc3ccccc3c(=O)[nH]2)cc1 | -4 | 63* | -6 | 4 | 33 | -8 | 9 | 26 | 8 | 16
O=S(=O)(NCCc1csc(-c2ccccc2)n1)c1ccc2c(c1)OCCO2 | -14 | 34 | 13 | 83* | 94* | -7 | . | . | . | . | OX1R HTRF confirm=64*;CHO-K1 HTRF cnt=1;TAAR1 ag conf=62*;Ga16 ag counter-2=43*;TAAR1 desensitize=32;Ga16 nonsel ant=24*
Cc1ccc(C(=O)OCC(=O)Nc2c(C)n(C)n(-c3ccccc3)c2=O)cc1[N+](=O)[O-] | -1 | -8 | -16 | 16 | 6 | -4 | . | . | . | .
O=C1CCN2C=Nc3cccc4ccc1c2c34 | 27 | 32 | 22 | 92* | 109* | 2 | . | . | . | . | OX1R HTRF confirm=42;CHO-K1 HTRF cnt=19*;TAAR1 ag conf=31;Ga16 ag counter-2=36*;TAAR1 desensitize=25;Ga16 nonsel ant=20
N#Cc1ccc(CN2CCN(C(=O)C3CC(=O)N(c4ccc5c(c4)OCCO5)C3)CC2)cc1 (stereo not given) | . | 2 | . | . | 2 | . | . | . | . | .
CCOC(=O)C1=C[C@@H](C(C)C)N(S(=O)(=O)c2ccc([N+](=O)[O-])cc2)[C@H]1c1ccccc1 | . | 82* | . | . | -2 | . | 25* | 45 | 5 | 8
O=S(=O)(/N=C(/Nc1ccc(Cl)c(S(=O)(=O)N2CCOCC2)c1)c1ccc(F)cc1)c1ccccc1 | -11 | 71* | -14 | 36 | 15 | -7 | 33* | 57* | 11 | 14
CC(C)c1ccc(/C=N/NC(=O)c2ccc(-n3cnnn3)cc2)cc1 | . | 66* | . | . | 16 | . | 32* | 48 | 9 | 8
CCOC(=O)c1c(C)[nH]c(C(=O)COC(=O)c2[nH]c(C)c(C(C)=O)c2C)c1C | -11 | 77* | -8 | 20 | 29 | -2 | 63* | 66* | 15* | 14
COC(=O)C1=C(C)N(Cc2ccccc2)C(=NCc2ccco2)N[C@H]1c1cccc(F)c1 | -22 | 21 | -1 | 7 | 15 | . | . | . | . | .
COc1ccc(N2CCN(C(=O)c3ccc(NS(=O)(=O)c4cccc(F)c4)cc3)CC2)cc1 | -7 | 28 | -10 | 12 | 9 | -5 | . | . | . | .
